Screening results: PubChem BioAssay, Broad Institute
E-selectin induc: E-selectin induction on HUVECs; P16581; HUVEC E-selectin immunofluorescence imaging; normalized: neutral wells 0, TNF-alpha wells 100; activation, % at 7.58 µM; 0.37% of 260,000 active; AID 686992;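 active = mean E-selectin-positive cell signal at least 10% of the positive control, reached in at least 60% of replicates, without over 20% cell loss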
Target sequence (P16581 whole entry, looked up): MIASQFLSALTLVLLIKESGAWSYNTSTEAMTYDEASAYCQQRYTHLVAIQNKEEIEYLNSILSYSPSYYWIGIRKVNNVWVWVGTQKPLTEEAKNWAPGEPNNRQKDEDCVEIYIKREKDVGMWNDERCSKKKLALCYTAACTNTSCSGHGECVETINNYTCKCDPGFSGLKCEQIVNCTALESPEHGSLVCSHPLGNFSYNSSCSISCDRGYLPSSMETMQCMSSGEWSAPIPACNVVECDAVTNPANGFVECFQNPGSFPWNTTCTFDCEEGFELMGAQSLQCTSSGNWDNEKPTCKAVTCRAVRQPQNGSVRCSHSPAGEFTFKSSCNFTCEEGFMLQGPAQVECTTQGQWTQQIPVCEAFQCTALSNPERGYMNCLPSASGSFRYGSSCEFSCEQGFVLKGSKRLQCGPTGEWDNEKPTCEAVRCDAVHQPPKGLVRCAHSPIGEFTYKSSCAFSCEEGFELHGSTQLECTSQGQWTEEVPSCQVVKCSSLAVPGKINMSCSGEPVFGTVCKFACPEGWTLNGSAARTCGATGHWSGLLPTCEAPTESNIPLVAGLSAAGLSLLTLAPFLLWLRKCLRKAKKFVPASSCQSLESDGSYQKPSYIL
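System: HUVEC, human umbilical vein endothelial cells; quantity: 3,000 cells/well; buffer or medium: EGM-2 medium, gelatin-coated wells; dosing: single-point compound dose; detection: immunofluorescence imaging; evaluation: % PE-positive cells; benchmarks: TNF-alpha, DMSO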
DENV2 CPE: DENV2-induced cell death inhibition; DENV2-infected cells, cytopathic effect rescue, plate reader; CPE inhibition, % at 9.99 µM; 1.7% of 350,000 active; AID 651640; in the data active = CPE inhibition above about 20%, passing the limit was not always enough; tested in BHK-21 cells;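 also: 0% = median of neutral control wells and 100% = median of positive control wells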
SIRT5 block: blocks human SIRT5 desuccinylation of peptide; Q9NXA8; Purified SirT5, succinyl-peptide AMC, trypsin-coupled fluorescence; inhibition, % at 15 µM; 1.1% of 330,000 active; in the data active = inhibition above about 15%
* marks the source's active call; other numbers are inactive results; u = inconclusive; x = not tested or not shown. Rows were chosen to be rich in hits. Some 2.8% of all compounds tested hit in one or more screens of this group.

SMILES	E-selectin induc	DENV2 CPE	SIRT5 block
C[C@H](CO)N1C[C@H](C)[C@H](CN(C)C)Oc2ncc(-c3ccccc3F)cc2C1=O	0	0	17*
COCC#Cc1ccc([C@@H]2[C@H]3CN(S(=O)(=O)c4ccccc4F)CCCCN3[C@H]2CO)cc1	0	33*	-2
C[C@@H]1CN([C@H](C)CO)C(=O)Cc2cc(NC(=O)NC3CCCCC3)ccc2O[C@@H]1CN(C)CC1CC1	-2	-7	13
C[C@H](CO)N1C[C@H](C)[C@@H](CN(C)C(=O)C2CCOCC2)Oc2ncc(C#CC(C)(C)O)cc2C1=O	0	1	-3
CO[C@H]1CN(C)C(=O)c2ccc(NC(=O)c3ccccc3)cc2OC[C@H](C)N(C(=O)CN(C)C)C[C@H]1C	0	29*	2
C[C@@H]1CN([C@@H](C)CO)C(=O)Cc2cc(NC(=O)C3CCCCC3)ccc2O[C@H]1CN(C)CC1CC1	0	76*	2
CC(C)NC(=O)Nc1ccc2c(c1)C(=O)N([C@@H](C)CO)C[C@H](C)[C@H](CN(C)C(=O)NC1CCCCC1)O2	0	3	x
CC1(C)CC(=O)N(CC(=O)O)c2ccccc2S1(=O)=O	x	34*	x
COc1ccc(S(=O)(=O)Nc2ccc3c(c2)C(=O)N([C@@H](C)CO)C[C@H](C)[C@@H](CN(C)Cc2ccc(C(F)(F)F)cc2)OCCCC[C@H](C)O3)cc1	0	-9	17*
COc1ccc(CN2C[C@H](O)COC[C@H]3O[C@H](CC(=O)NCc4ccncn4)CC[C@@H]32)cc1	0	21*	5
Cc1noc(C)c1S(=O)(=O)Nc1ccc2c(c1)C(=O)N([C@@H](C)CO)C[C@@H](C)[C@@H](CN(C)S(=O)(=O)c1ccc(F)cc1)OCCCC[C@@H](C)O2	0	-8	3
COc1ccc(S(=O)(=O)N(C)C[C@@H]2OCCCC[C@@H](C)Oc3ccc(NC(=O)Nc4cccc5ccccc45)cc3C(=O)N([C@@H](C)CO)C[C@@H]2C)cc1	9	0	x
C[C@@H]1CN([C@@H](C)CO)S(=O)(=O)c2ccc(/C=C/c3ccccc3)cc2O[C@H]1CN(C)Cc1cncnc1	0	3	8
C[C@H]1CCCCO[C@H](CN(C)C(=O)c2ccccc2)[C@@H](C)CN([C@@H](C)CO)C(=O)c2cc(NC(=O)Nc3ccc(F)cc3)ccc2O1	0	28*	3
O=C(CC1CC1)N1[C@@H](CO)[C@H](c2ccccc2)C12CN(Cc1ccncc1)C2	0	1	-3
CCCNC(=O)N1CC2(C1)[C@@H](c1ccccc1)[C@@H](CO)N2CC1CC1	0	-2	-1
CCNC(=O)Nc1ccc2c(c1)C(=O)N(C)[C@H]1CC[C@@H](CC(=O)NCCOC)O[C@@H]1CO2	0	x	x
C[C@@H]1CN([C@H](C)CO)C(=O)c2cc(C#CC3(O)CCCC3)cnc2O[C@@H]1CN(C)Cc1cccnc1	4	25*	1
O=C(Cc1ccccc1)N1C[C@@H]2[C@H](c3ccccc31)[C@@H](CO)N2C(=O)C1CCCCC1	0	24*	-1
Cc1ccc(S(=O)(=O)N2C[C@H](O)COC[C@H]3O[C@H](CC(=O)NCC4CCCCC4)CC[C@@H]32)cc1	0	-11	2
COc1cccc(S(=O)(=O)N[C@H]2CC[C@H](CC(=O)NC3CCC3)O[C@@H]2CO)c1	0	u	1
CCCNC(=O)N1[C@@H](CO)[C@@H](c2ccccc2)[C@@H]1CNC(C)=O	0	-6	3
C[C@@H]1CCCCO[C@H](CN(C)C(=O)Nc2ccc(C(F)(F)F)cc2)[C@H](C)CN([C@H](C)CO)C(=O)c2cc(NC(=O)C3CCCCC3)ccc2O1	0	32*	-2
COCC(=O)Nc1ccc2c(c1)[C@@H]1C[C@H](CC(=O)NCc3ccccc3F)O[C@@H](CO)[C@@H]1O2	0	-1	0
CN(C)C(=O)c1ccc(-c2ccccc2[C@H]2[C@@H](C#N)N(C(=O)C3CCCC3)[C@@H]2CO)cc1	0	-3	2
SMILES	E-selectin induc	DENV2 CPE	SIRT5 block
C[C@@H]1CN([C@@H](C)CO)C(=O)c2cc(NC(=O)C3CCCCC3)ccc2O[C@@H](C)CCCCO[C@H]1CN(C)Cc1ccc(C(F)(F)F)cc1	0	x	x
CCCNC(=O)N1CC2(CN(S(=O)(=O)CC)C2)c2c(n(C)c3cc(OC)ccc23)[C@@H]1CO	1	-4	3
CC[C@]12c3[nH]c4ccccc4c3CCN1C(=O)C(CC(=O)NCCC1=CCCCC1)C[C@@H]2C(=O)N1CCN(C(=O)C2CC2)CC1 (stereo partly specified)	0	54*	3
C/C=C/c1ccc(C2[C@H]3CNC[C@@H]2N3S(=O)(=O)c2ccc(C)cc2)cc1 (stereo partly specified)	0	-1	1
COc1ccc(S(=O)(=O)Nc2ccc3c(c2)C(=O)N([C@@H](C)CO)C[C@@H](C)[C@@H](CN(C)C(=O)CCC(F)(F)F)OCCCC[C@H](C)O3)cc1	0	7	1
COC(=O)[C@H]1[C@H](CO)[C@H]2Cn3c(ccc(-c4ccccc4F)c3=O)[C@H]2N1Cc1ccncc1	1	-2	0
COc1cccc(/C=C(\C#N)c2nc3ccccc3[nH]2)c1OCC(=O)O	x	1	102*
COc1ccc2c3c([nH]c2c1)[C@@H](CO)N(C(=O)c1cccc(F)c1)CC31CN(C(=O)CC2CC2)C1	0	-3	0
C[C@@H]1CCCCO[C@@H](CN(C)S(C)(=O)=O)[C@@H](C)CN([C@@H](C)CO)C(=O)c2cc(NS(C)(=O)=O)ccc2O1	0	8	x
Cc1ccc(S(=O)(=O)Nc2ccc3c(c2)C(=O)N([C@@H](C)CO)C[C@@H](C)[C@@H](CN(C)S(=O)(=O)c2ccccc2)OCCCC[C@@H](C)O3)cc1	0	-11	13
O=C(Cc1ccncc1)NCC[C@H]1CC[C@H](NS(=O)(=O)c2ccccc2Cl)[C@H](CO)O1	0	-7	1
C/C(=N\NC(=O)c1ccc2c(c1)OCO2)c1ccc2c(c1)OCO2	x	-4	1
Cc1ccc(S(=O)(=O)N(C)C[C@H]2Oc3ccc(NC(=O)Cn4cnnn4)cc3CC(=O)N([C@H](C)CO)C[C@@H]2C)cc1	0	2	2
C[C@H](CO)N1C[C@H](C)[C@H](CN(C)C(=O)Nc2ccc(F)cc2)Oc2ccc(NC(=O)c3ccncc3)cc2C1=O	-1	1	6
C[C@@H]1CN([C@H](C)CO)C(=O)c2cc(Br)cnc2O[C@H]1CN(C)C(=O)C1CCCCC1	0	-5	-3
C[C@H](CO)N1C[C@H](C)[C@@H](CN(C)C(=O)Nc2ccc(F)cc2)Oc2ncc(C3=CCCCC3)cc2C1=O	0	-7	10
C[C@@H]1CCCCO[C@@H](CN(C)C)[C@H](C)CN([C@@H](C)CO)C(=O)c2cc(NC(=O)Nc3ccc(F)cc3)ccc2O1	0	x	x
Cc1ccc(S(=O)(=O)Nc2ccc3c(c2)C(=O)N([C@@H](C)CO)C[C@@H](C)[C@@H](CN(C)C(=O)Nc2cccc4ccccc24)OCCCC[C@H](C)O3)cc1	1	4	-1
Cc1cccc(-c2ccc([C@H]3[C@H]4CN(S(=O)(=O)c5ccccc5C)CCCCN4[C@H]3CO)cc2)c1	0	7	-3
COc1cccc(CN(C)C[C@H]2OCc3ccccc3-c3c(n(C)c4ccccc34)C(=O)N([C@H](C)CO)C[C@@H]2C)c1	0	-2	0
N#C[C@H]1[C@H](c2ccc(C#CC3CCCCC3)cc2)[C@@H](CO)N1C(=O)Cc1ccccn1	0	87*	-1
CO[C@@H]1CC[C@@H]2CCOc3ccc(C#N)cc3C(=O)N(C)C[C@@H](C)C(=O)N(C)C[C@H]1O2	0	u	-2
CN1C(=O)c2cc(NC(=O)c3ccno3)ccc2OC[C@H]2O[C@@H](CC(=O)NC3Cc4ccccc4C3)CC[C@@H]21	0	53*	9
O=C(O)C[C@@H]1CC[C@H](NC(=O)c2ccccc2F)[C@@H](CO)O1	-1	2	-1
C[C@@H]1CN([C@H](C)CO)C(=O)c2cc(NC(=O)CCCN(C)C)ccc2O[C@@H]1CN(C)Cc1ccc(C(=O)O)cc1	-2	0	0
CNC(=O)C[C@@H]1CC[C@@H]2[C@H](COc3ccc(NC(=O)c4ccc(F)c(F)c4)cc3C(=O)N2C)O1	0	97*	0
O=C(C[C@@H]1C=C[C@@H](NC(=O)C2CCOCC2)[C@@H](CO)O1)Nc1nccs1	0	11	-1
C[C@@H]1CN([C@H](C)CO)C(=O)c2cc(NS(=O)(=O)c3cccs3)ccc2O[C@@H](C)CCCCO[C@@H]1CN(C)Cc1ccc(C(F)(F)F)cc1	0	4	19*
